Results reported in ChEMBL document CHEMBL2331313, “Synthesis and SAR study of modulators inhibiting tRXRα-dependent AKT activation” (Eur J Med Chem, 2013).
Active and inactive are the calls of the source. The rule behind the calls is not given here.

Legend:
HCT-116 = test: Induction of apoptosis in human HCT116 cells assessed as increase in TNFalpha-induced PARP cleavage at 40 uM after 4 hrs by Western blot analysis; type: functional, cell-based
ZR-75-1 [1] = test: Induction of apoptosis in human ZR75-1 cells assessed as PARP cleavage at 30 uM after 6 hrs by Western blot analysis; type: functional, cell-based
In short: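 ZR-75-1 cells (RPMI1640, 10% FBS) treated with vehicle or 30 μM compound for 6 hr. Lysates run on 10% SDS-PAGE, blotted to PVDF and probed with anti-PARP (1:3000) for cleavage, ECL detection.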

[2] = molecular target: T1, Retinoic acid receptor RXR-alpha (Homo sapiens, UniProt P19793); test: Displacement of [3H]-9-cis-RA from RXRalpha (unknown origin) by liquid scintillation counting
T1 sequence (P19793 whole entry): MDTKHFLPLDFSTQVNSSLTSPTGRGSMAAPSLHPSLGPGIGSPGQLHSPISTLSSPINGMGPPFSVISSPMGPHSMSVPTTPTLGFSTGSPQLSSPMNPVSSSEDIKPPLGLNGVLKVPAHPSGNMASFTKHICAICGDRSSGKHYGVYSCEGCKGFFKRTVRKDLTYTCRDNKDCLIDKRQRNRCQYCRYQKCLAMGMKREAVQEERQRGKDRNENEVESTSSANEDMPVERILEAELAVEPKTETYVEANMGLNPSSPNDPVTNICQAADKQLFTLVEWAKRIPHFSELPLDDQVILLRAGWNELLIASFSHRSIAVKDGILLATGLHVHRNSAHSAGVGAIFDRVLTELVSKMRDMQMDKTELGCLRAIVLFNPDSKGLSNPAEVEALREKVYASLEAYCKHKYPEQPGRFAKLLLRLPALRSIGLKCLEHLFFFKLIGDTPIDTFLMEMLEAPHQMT

[3] = molecular target: T1, Retinoic acid receptor RXR-alpha; test: Displacement of [3H]-9-cis-RA from human GST-tagged N-terminal truncated RXRalpha after 1 hr by liquid scintillation counting
In short: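 GST-tagged human RXRα-LBD (223–462) preincubated with unlabeled 9-cis-RA or test compound at varied concentrations in binding buffer (0.15 M KCl, 10 mM Tris·HCl pH 7.4, 8% glycerol, 0.5% CHAPS), 4°C, 1 h; [3H]-9-cis-RA then added to 7.5 nM final, overnight at 4°C. Receptor captured on glutathione sepharose beads; bound radioligand counted by liquid scintillation.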

[4] = molecular target: T2, Retinoic acid receptor RXR-alpha (Homo sapiens) (UniProt P19793); test: Inhibition of RXRalpha in human HepG2 cells assessed as inhibition of TNFalpha-induced Akt phosphorylation; type: cell-based
T2 sequence (whole entry): T1 sequence (P19793 whole entry)

[5] = molecular target: T2, Retinoic acid receptor RXR-alpha (Homo sapiens); test: Inhibition of RXRalpha in human HCT116 cells assessed as inhibition of TNFalpha-induced Akt phosphorylation; type: cell-based; details: HCT-116
[6] = molecular target: T2, Retinoic acid receptor RXR-alpha (Homo sapiens); test: Inhibition of RXRalpha in human A549 cells assessed as inhibition of TNFalpha-induced Akt phosphorylation at 30 uM incubated for 1 hr prior to TNFalpha-induction measured after 30 mins by Western blot analysis; type: cell-based
In short: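 A549 cells (DMEM, 10% FBS) pretreated 1 hr with 30 μM compound, then TNFα (10 ng/mL) for 30 min. Phospho-AKT (1:1000) and total AKT (1:1000) immunoblotted after 10% SDS-PAGE, with ECL detection.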

[7] = molecular target: T2, Retinoic acid receptor RXR-alpha (Homo sapiens); test: Antagonist activity at RXRalpha (unknown origin) expressed in HCT116 cells assessed as inhibition of 9-cis-RA-induced galactosidase activity after 12 hrs by gal4 reporter gene assay; type: cell-based; details: HCT-116, in the assay text read “luciferase activity” for “galactosidase activity”
In short: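 GAL4-RXRα-LBD transactivation in HCT-116 cells: cells transfected for 24 hr with pG5 luciferase reporter (50 ng/well) plus pGAL4-RXRα-LBD vector (50 ng/well), then exposed to 9-cis-RA (10^-7 M) together with varied compound concentrations for 12 hr. Luciferase read by dual-luciferase assay. Cells grown in DMEM with 10% FBS, 37°C, 5% CO2.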

ZR-75-1 [8] = test: Cytotoxicity against human ZR75-1 cells after 24 hrs by MTT assay; type: functional, cell-based
In short: (§1)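 Cells in RPMI1640 with 10% FBS (37°C, 5% CO2) treated with various concentrations for 24 hr in 96-well format. MTT at 2 mg/mL added for 4 hr at 37°C, formazan dissolved in DMSO, absorbance read at 570 nm for viability.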

HeLa = test: Decrease in TNFalpha-induced Akt phosphorylation in RXRalpha-knockdown human HeLa cells at 20 uM incubated for 1 hr prior to TNFalpha-induction measured after 30 mins by Western blot analysis; type: functional, cell-based
PC-3 = test: Cytotoxicity against human PC3 cells after 24 hrs by MTT assay; type: functional, cell-based; in short: as §1

`CC1=C(CC(=O)O)c2cc(F)ccc2/C1=C\c1ccc([S+](C)[O-])cc1` (stereo unspecified) was tested, and the Activity (HCT-116) was “Active”, the Activity (ZR-75-1 [1]) was “Active” and the IC50 [2] was 82.9 µM.
For `CC1=C(CC(=O)O)c2cc(F)ccc2/C1=C\c1ccc(C(F)(F)F)cc1`, the IC50 [3] was 4.73 µM.
With `COc1cccc(/C=C2/C(C)=C(CC(=O)O)c3cc(F)ccc32)c1` the IC50 [3] was no less than 100 µM.
For `CC1=C(CC(=O)O)c2cc(F)ccc2/C1=C\c1ccc(-c2ccccn2)cc1`, the IC50 [3] was no less than 100 µM.
Compound `CC1=C(CC(=O)O)c2cc(F)ccc2/C1=C\c1cccc(C(F)(F)F)c1` has an IC50 [3] of 8.27 µM.
Work on `CCOc1ccc2c(c1)C(CC(=O)O)=C(C)/C2=C/c1ccc(C(C)C)cc1` yielded an IC50 [3] of 3.08 µM.
Compound `CC1=C(CC(=O)O)c2cc(F)ccc2/C1=C\c1ccc(C#N)cc1` has an IC50 [3] of no less than 100 µM.
Work on `COc1ccc2c(c1)C(CC(=O)O)=C(C)/C2=C/c1ccc(C(C)C)cc1` yielded an IC50 [3] of no less than 100 µM.
`CC1=C(CC(=O)O)c2cc(F)ccc2/C1=C\c1ccc(C(C)(C)C)cc1` gave an IC50 [3] of no less than 100 µM.
In the case of `CCc1ccc2c(c1)C(CC(=O)O)=C(C)/C2=C/c1ccc(C(C)C)cc1`, the IC50 [3] is reported as no less than 100 µM.
In the case of `CC1=C(CC(=O)O)c2cc(F)ccc2/C1=C\c1ccccc1`, the IC50 [3] is reported as 10.7 µM.
With `COc1ccc(/C=C2/C(C)=C(CC(=O)O)c3cc(F)ccc32)cc1` the IC50 [3] was no less than 100 µM.
In the case of `CC1=C(CC(=O)O)c2cc(F)ccc2/C1=C\c1ccc(C(C)C)cc1`, the Activity (HCT-116) is reported as “Active”, the Activity (ZR-75-1 [1]) is reported as “Active” and the IC50 [2] is reported as 2.4 µM. The inhibition [4] was “Active”, the inhibition [5] was “Active” and the inhibition [6] was “Active”. The inhibition [7] was “Dose-dependent effect”.
In the case of `CC1=C(CCC#N)c2cc(F)ccc2/C1=C\c1ccc(C(C)C)cc1`, the IC50 [3] is reported as no less than 100 µM.
`CC1=C(CC(=O)O)c2ccccc2/C1=C\c1ccc(C(C)C)cc1` showed an IC50 [3] of no less than 100 µM.
With `CC1=C(CC(N)=O)c2cc(F)ccc2/C1=C\c1ccc(C(C)C)cc1` the IC50 [3] was no less than 100 µM.
For `CC(C)c1ccc(/C=C2\C=C(CC(=O)O)c3cc(F)ccc32)cc1`, the Activity (ZR-75-1 [8]) was “Dose-dependent effect”, the Activity (HCT-116) was “Active” and the IC50 [3] was 1.6 µM. The Activity (ZR-75-1 [1]) was “Active”, the Activity (HeLa) was “inactive” and the Activity (PC-3) was “Dose-dependent effect”.
`CC(C)CC1=C(CC(=O)O)c2cc(F)ccc2/C1=C\c1ccc(C(C)C)cc1` showed an IC50 [3] of 3.15 µM.
For `CC(=O)Nc1ccc(/C=C2/C(C)=C(CC(=O)O)c3cc(F)ccc32)cc1`, the IC50 [3] was no less than 100 µM.
`CC1=C(CCC(=O)O)c2cc(F)ccc2/C1=C\c1ccc(C(C)C)cc1` was tested, and the IC50 [3] was 5.71 µM.
With `CC1=C(CC(N)=O)c2cc(F)ccc2/C1=C/c1ccc(C(C)C)cc1` the IC50 [3] was no less than 100 µM.
`CC1=C(CC(=O)O)c2cc(C)ccc2/C1=C\c1ccc(C(C)C)cc1` showed an IC50 [3] of no less than 100 µM.
Compound `CC1=C(CC(=O)O)c2cc(Cl)ccc2/C1=C\c1ccc(C(C)C)cc1` has an IC50 [3] of no less than 100 µM.
For `CC1=C(CC(=O)O)c2cc(C(C)C)ccc2/C1=C\c1ccc(C(C)C)cc1`, the IC50 [3] was no less than 100 µM.
For `CCC1=C(CC(=O)O)c2cc(F)ccc2/C1=C\c1ccc(C(C)C)cc1`, the IC50 [3] was 6.29 µM.
`CC1=C(CC(=O)O)c2cc(F)ccc2/C1=C\c1ccc(N(C)C)cc1` showed an IC50 [3] of no less than 100 µM.
`CCOc1ccc(/C=C2/C(C)=C(CC(=O)O)c3cc(F)ccc32)cc1` was tested, and the IC50 [3] was no less than 100 µM.
`CC1=C(CC(=O)O)c2cc(F)ccc2/C1=C\c1cccc(C#N)c1` was tested, and the IC50 [3] was no less than 100 µM.
